The values that follow come from PubChem BioAssay.

Unmarked numbers belong to inactive results. Inconclusive results are not listed. Activity calls are given as the source filed them.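 How the source made its calls, unless noted: active means cell viability at or below a set limit in both duplicate runs, the limit being the all-compound median minus 4 SD (cut at about 23% in these data, passing the limit was not always enough); inconclusive means no clear call, values can overlap the other calls; inactive means the rest.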

A short description of experiment [1]: OD615 S. cerevisiae growth inhibition, permissive medium, pilot counter-assay, permissive growth control for S. cerevisiae lifespan shortening project (AID 705;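 active means growth inhibition above 25% in both replicates, a cutoff set 3 SD above the mean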). The following applies: OD615, 24 h, at 10 µM, hits give high values. Summed up:
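System: S. cerevisiae with engineered DeaD lifespan system / Measured by: absorbance (optical density) at 615 nm / Read-out: reduction in yeast growth (OD615) / Times: 4 h cell pre-growth, 24 h exposure at 30 °C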

Experiment [2] is described as follows: Restrictive medium S. cerevisiae growth inhibition, OD615, pilot screen of yeast lifespan reduction project, restrictive growth control (AID 706;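 active means growth inhibition above a set limit, 3 SD over mean compound inhibition, in both replicates, cut at about 43% in these data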;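 further: modified DeaD lifespan yeast strain shifted to restrictive glucose medium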). The following applies: OD615, 48 h, at 10 µM, hits give high values. Summed up:
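System: Engineered S. cerevisiae DeaD strain | Buffer or medium: Glucose-based CSMM-D restrictive medium | Schedule: 4 h pre-incubation, 48 h exposure at 30 °C | Technique: Optical density at 615 nm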

Experiment [3] can be described thus: viability gain of MRP-1-high H69AR cells under doxorubicin, pilot screen, MRP-1 activator project, CellTiter-Glo, duplicate (AID 807;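 active means viability increase at or above a cutoff of the median across tested compounds plus 3 SD, cut at about 8.5% in these data, passing the limit was not always enough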;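 further: compound pretreatment 18-22 h then 72 h combined with doxorubicin; 0% = doxorubicin alone and 100% = vehicle without doxorubicin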). The following applies: H69AR viability with doxorubicin, CellTiter-Glo luminescence; at 10 µM; hits give high values. (In general: Cellular ATP, detected with luciferase, serves as a proxy for viable cell number.)
Experiment [4] can be described thus: growth suppression of beta-catenin knockout HCT116, pilot screen, human colon tumor cells (AID 823).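 Further: 0% = wells killed by 20 µM Hyamine and 100% = untreated DMSO cell wells.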 The following applies: CellTiter-Glo, 60 h, at 10 µM, hits give low values.
The nature of experiment [5]: growth suppression of PTEN-deleted HCT116, pilot screen, cell-based, HCT116 clonal line, CellTiter-Glo (AID 824;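 active means viability at or below 27.92% in each of two runs, the all-compound median minus 4 SD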;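 further: 0% = 20 µM Hyamine control and 100% = vehicle cell control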). As to conditions: 60 h, at 10 µM, hits give low values.
Experiment [6] is described as follows: inhibitors of the yeast RAM network, pilot screen, dse1pr::URA3 reporter, 5-FOA selection (AID 869;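 active means inhibition over a set limit, the all-compound mean plus 3 SD, in both replicate runs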;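 further: 0% = DMSO wells with no growth and 100% = 10 µM 1-NA-PP1 with full growth; RAM network block rescues cells from 5-FOA so hits raise OD615 growth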). The following applies: S. cerevisiae dse1pr::URA3 5-FOA growth, OD615, 2 d; at 10 µM; hits give high values; strain carries analog-sensitive mutant Cbk1 kinase.
Experiment [7] is described as follows: RAM signaling pathway blockade in yeast – S. cerevisiae, Pdr1DBD-CYC8 efflux-inhibited sensitized strain, primary screen (AID 1298;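 active means RAM network inhibition above 8.4% in each of two replicates, 3 SD over the compound average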;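 further: 0% = DMSO untreated cells without growth and 100% = 10 µM 1-NA-PP1 full growth; higher means more yeast growth rescued from 5-FOA killing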). As to conditions: S. cerevisiae cbk1-as DSE1-URA3 strain, 5-FOA growth OD615, 2 d; at 50 µM; hits give high values.

One may read the viability as a read-out of living cells in per cent, often relative to untreated cells. As usually defined, the inhibition is the drop in the measured response relative to a control, in per cent. In the case of `COc1cc(OC)cc(C(=O)Nc2cccc(NC(C)=O)c2)c1`, the growth inhibition in experiment [1] is -2.19%; in experiment [2] it was -3.84%. In addition, the viability increase in experiment [3] is -2.31%. Further, the viability in experiment [4] is 111%; in experiment [5], 108%. Further, the inhibition in experiment [6] was 2.15%. Moreover, the RAM network inhibition in experiment [7] was 2.04%.
Turning to `Cc1oc2c(O)c(O)ccc2c(=O)c1-c1ccccc1`, the growth inhibition was -4.7% in experiment [1] and 1.24% in experiment [2]. Besides, the viability increase in experiment [3] was 3.12%. Besides, the viability in experiment [4] was 95.1%; in experiment [5] it was 90.3%. For the same molecule, in experiment [6], the inhibition is -0.32%. Besides, the RAM network inhibition in experiment [7] is -0.2%.
As to `CCOc1ccccc1Oc1c(C)oc2cc(OC(=O)N3CCOCC3)ccc2c1=O`, the growth inhibition in experiment [1] is -12.9%; in experiment [2], -3.33%. Moreover, the viability increase in experiment [3] was -0.28%. For the same molecule, the viability in experiment [4] and in experiment [5] was 103% throughout. The inhibition in experiment [6] is 2.8%. For the same molecule, the RAM network inhibition in experiment [7] was 4.64%.
Consider `COc1cccc(C(c2sc3ncnn3c2O)N2CCN(C(=O)c3ccco3)CC2)c1` (stereo not drawn), for which the growth inhibition in experiment [1] is -11.1%; in experiment [2] it was -5.93%. In addition, the viability increase in experiment [3] was 0.76%. Moreover, the viability in experiment [4] was 104%; in experiment [5], 101%. In addition, the inhibition in experiment [6] is 0.91%. For the same molecule, in experiment [7], the RAM network inhibition was 2.1%.
As for `CC(C)(C)n1nc2c(c1NC(=O)c1ccc(Br)cc1)CS(=O)C2` (stereo not drawn), the results for the growth inhibition in experiment [1] and in experiment [2] were -8.25% and -4.19%, respectively. Further, the viability increase in experiment [3] was 0.64%. The viability was 107% in experiment [4] and 99.2% in experiment [5]. For the same molecule, the inhibition in experiment [6] is 0.495%. The RAM network inhibition in experiment [7] was -0.53%.
As for `CCCn1c(CN2CCN(C(=O)c3ccco3)CC2)nc2c1c(=O)n(C)c(=O)n2C`, the growth inhibition in experiment [1] is -14.1%; in experiment [2], -25.5%. Moreover, the viability increase in experiment [3] was -1.84%. Besides, the figures for the viability in experiment [4] and in experiment [5] were 97% and 93.8%, respectively. For the same molecule, in experiment [6], the inhibition was 0.34%. The RAM network inhibition in experiment [7] is 2.82%.
Turning to `O=C(c1ccc(CS(=O)(=O)c2c(Cl)cccc2Cl)o1)N1CCCC1`, the figures for the growth inhibition in experiment [1] and in experiment [2] were -1.83% and -21%, respectively. For the same molecule, the viability increase in experiment [3] is -1.96%. Moreover, the viability in experiment [4] is 103%; in experiment [5], 93.2%. Moreover, the inhibition in experiment [6] is 2.21%. In experiment [7], the RAM network inhibition was -0.84%.
Regarding `O=C(O)c1cnn2c1NC(c1cccs1)CC2C(F)(F)F` (stereo not drawn), the growth inhibition in experiment [1] is -22.6%; in experiment [2], -21.6%. In addition, the viability increase in experiment [3] was 0.98%. For the same molecule, the results for the viability in experiment [4] and in experiment [5] were 96.8% and 104%, respectively. In addition, in experiment [6], the inhibition was 1.5%. Besides, the RAM network inhibition in experiment [7] was 4.4%.
Consider `CC(=O)c1ccc(NC(=O)CSC(C)C)cc1`, for which the growth inhibition in experiment [1] is -0.135%; in experiment [2], -18.6%. For the same molecule, the viability increase in experiment [3] is -0.64%. For the same molecule, the viability is 102% in experiment [4] and 97.9% in experiment [5]. Further, the inhibition in experiment [6] was 1.36%. For the same molecule, in experiment [7], the RAM network inhibition is 0.37%.
Regarding `CN1CCN(C(=O)c2ccccc2NC(=O)Cc2ccccc2)CC1`, the growth inhibition in experiment [1] was -12.3%; in experiment [2] it was 1.69%. For the same molecule, in experiment [3], the viability increase is -1.06%. Moreover, the values for the viability in experiment [4] and in experiment [5] were 98.4% and 103%, respectively. Besides, the inhibition in experiment [6] was 1.83%. In addition, the RAM network inhibition in experiment [7] was 1.81%.
Regarding `Cc1cccn2c(=O)c3cc(C(=O)NCCN4CCOCC4)c(=N)n(CCc4ccccc4)c3nc12`, the values for the growth inhibition in experiment [1] and in experiment [2] were -0.895% and -4.73%, respectively. The viability increase in experiment [3] is -5.8%. In addition, the results for the viability in experiment [4] and in experiment [5] were 5.75% (active) and 12.8% (active), respectively. For the same molecule, the inhibition in experiment [6] was 1.02%. Besides, in experiment [7], the RAM network inhibition was 2.73%.
Take `CCNc1ccc(C(=O)OCC)cc1NC(=O)c1cccc(N(C)C)c1`: the growth inhibition is -8.58% in experiment [1] and 2.37% in experiment [2]. Also, the viability increase in experiment [3] was -5.51%. Further, the viability in experiment [4] was 18.4% (active); in experiment [5] it was 19.1% (active). Moreover, the inhibition in experiment [6] was 0.385%. The RAM network inhibition in experiment [7] was 2.72%.
Turning to `O=C(NC(Cc1ccc2c(c1)OCO2)C(=O)N1CCCC1C(=O)O)c1ccccc1` (stereo not drawn), the figures for the growth inhibition in experiment [1] and in experiment [2] were -2.82% and 0.59%, respectively. Besides, the viability increase in experiment [3] was 0.05%. Moreover, the viability is 95.1% in experiment [4] and 98.1% in experiment [5]. For the same molecule, the inhibition in experiment [6] is 0.125%. Moreover, in experiment [7], the RAM network inhibition is 6.49%.
On to `O=C(c1ccc(CS(=O)(=O)c2c(Cl)cccc2Cl)o1)N1CCN(c2ccccn2)CC1`, for which the results for the growth inhibition in experiment [1] and in experiment [2] were -4.86% and -8.68%, respectively. For the same molecule, the viability increase in experiment [3] is -3.07%. Besides, the viability was 97.8% in experiment [4] and 93.1% in experiment [5]. Moreover, the inhibition in experiment [6] is -0.07%. For the same molecule, in experiment [7], the RAM network inhibition is 3.34%.
Regarding `O=C(CSc1ccc2nnc(-c3cccnc3)n2n1)N1CCc2ccccc21`, the growth inhibition in experiment [1] was -5.28%; in experiment [2] it was 4.37%. The viability increase in experiment [3] is -3.19%. Also, the viability was 103% in experiment [4] and 94.1% in experiment [5]. In addition, the inhibition in experiment [6] is 0.845%. Further, the RAM network inhibition in experiment [7] was 4.57%.
Turning to `O=C(Cc1cccs1)N(Cc1ccco1)C1(C(=O)NC2CCCC2)CCCCC1`, the results for the growth inhibition in experiment [1] and in experiment [2] were -6.91% and -9.26%, respectively. For the same molecule, in experiment [3], the viability increase is -5.17%. Besides, the viability in experiment [4] is 66.5%; in experiment [5], 67.1%. For the same molecule, in experiment [6], the inhibition was 0.86%. For the same molecule, the RAM network inhibition in experiment [7] was 6.21%.
As for `Cn1cccc1Cc1nnc(SCC(=O)N2CCCCCC2)n1-c1ccc(F)cc1`, the figures for the growth inhibition in experiment [1] and in experiment [2] were 0.935% and 18%, respectively. In experiment [3], the viability increase was -1.67%. The values for the viability in experiment [4] and in experiment [5] were 84% and 88.5%, respectively. Moreover, in experiment [6], the inhibition was 1.27%. Besides, in experiment [7], the RAM network inhibition was 4.48%.
For the molecule `O=C(Nc1c(F)cc(F)cc1Br)c1cc(-c2ccc(O)cc2)on1`, the growth inhibition in experiment [1] was -17.7%; in experiment [2], 5.22%. Also, the viability increase in experiment [3] is -4.92%. Also, the viability in experiment [4] is 92%; in experiment [5], 85.4%. Moreover, the inhibition in experiment [6] was 0.53%. Besides, the RAM network inhibition in experiment [7] is -0.21%.
On to `Cc1ccc(C)c(NC(=O)CS(=O)(=O)c2cn(C)c3ccccc23)c1`, for which the growth inhibition in experiment [1] is -7.22%; in experiment [2], 2.97%. Also, the viability increase in experiment [3] was -0.69%. Besides, the values for the viability in experiment [4] and in experiment [5] were 103% and 98.2%, respectively. The inhibition in experiment [6] is 0.025%. Also, in experiment [7], the RAM network inhibition is 1.3%.
`CCCCSCc1[nH]c(=O)[nH]c1C(=O)CCCCC(=O)OCC`: the growth inhibition in experiment [1] is -12.8%; in experiment [2], -1.29%. For the same molecule, the viability increase in experiment [3] was -3.65%. In addition, the viability in experiment [4] is 99.4%; in experiment [5] it was 100%. For the same molecule, the inhibition in experiment [6] is 0.975%. Further, the RAM network inhibition in experiment [7] was 2.54%.
Consider `Cc1onc(-c2ccccc2Cl)c1C(=O)Nc1ccc(S(=O)(=O)N2CCCC2)cc1`, for which the growth inhibition was 0.03% in experiment [1] and 9.99% in experiment [2]. The viability increase in experiment [3] is -2.15%. In addition, the viability in experiment [4] was 86.3%; in experiment [5] it was 81.2%. Moreover, the inhibition in experiment [6] was 1.72%. Further, the RAM network inhibition in experiment [7] is 4.75%.
Regarding `CCOC(=O)/C(C#N)=C1/C=Nc2ccccc2N1`, the growth inhibition was -4.26% in experiment [1] and -1.09% in experiment [2]. For the same molecule, the viability increase in experiment [3] is -1.54%. For the same molecule, the viability in experiment [4] is 103%; in experiment [5], 89.8%. The inhibition in experiment [6] was -0.42%. Moreover, the RAM network inhibition in experiment [7] is 0.25%.
As to `O=C(CSc1oc(-c2ccco2)nc1S(=O)(=O)c1ccc(F)cc1)NCC1CCCO1` (stereo not drawn), the growth inhibition in experiment [1] was -6.81%; in experiment [2], 0.32%. In experiment [3], the viability increase is -1.31%. The viability in experiment [4] is 101%; in experiment [5], 106%. The inhibition in experiment [6] is 0.295%. Moreover, the RAM network inhibition in experiment [7] was 3.81%.
For the molecule `COc1cccc(NC(=O)Cn2cnc3sc(C)c(S(=O)(=O)N4CCN(C)CC4)c3c2=O)c1`, the growth inhibition in experiment [1] is -17.7%; in experiment [2], -24.1%. For the same molecule, the viability increase in experiment [3] is -1.93%. Also, the viability was 89% in experiment [4] and 83.2% in experiment [5]. The inhibition in experiment [6] is 1.76%. For the same molecule, the RAM network inhibition in experiment [7] was 1.09%.
